Sampled rows, rich in hits. Any-hit rate of the full collection: about 2.1%.
GRK2 inh: compounds blocking aptamer binding on GRK2 – biochemical, human GRK2, bead flow cytometry, HTS, primary screen. FAM-aptamer displacement from GRK2. Beta-adrenergic receptor kinase 1 (Homo sapiens), P25098. 330,000 tested, 0.59% active. inhibition of aptamer binding, % at 10 µM;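 active means inhibition of aptamer binding above 40%, roughly 3 SD of noise, on plates passing a quality check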;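 further: median bead fluorescence of bound FAM aptamer so fluorescent compounds give negative values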
LMPTP inh: LMPTP phosphatase inhibitors, primary screen, biochemical, fluorescence intensity, uHTS. Low molecular weight phosphotyrosine protein phosphatase (Homo sapiens), P24666. recombinant LMPTP-A, OMFP fluorogenic substrate. inhibition, % at 20 µM. 360,000 tested, 0.22% active;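 active means compounds that cut the enzyme signal by at least half of the control window in the single-dose screen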;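 further: plate controls were DMSO wells with enzyme plus substrate for no effect and substrate without enzyme for full effect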
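material = LMPTP-A | quantity = 0.625 nM enzyme | reagent = OMFP substrate, 400 µM final | buffer or medium = Bis-Tris pH 6.0, DTT, detergent | detection = endpoint fluorescence intensity from OMFP dephosphorylation | dosing = single 20 µM dose | read-out basis = % inhibition relative to no-enzyme and uninhibited control wells | control set = no-enzyme and uninhibited controls | timing = 50 min at room temperature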
SUMO1-SIM PPI: modulators of SUMO1 protein-protein interactions, primary screen, biochemical, uHTS; Small ubiquitin-related modifier 1 (Homo sapiens), P63165; SUMO1 binding to a labelled peptide, TR-FRET, 1 h; inhibition, % at 20 µM; 360,000 tested, 0.33% active; in the data active means inhibition above about 37%
Target sequence (P63165 whole entry, looked up): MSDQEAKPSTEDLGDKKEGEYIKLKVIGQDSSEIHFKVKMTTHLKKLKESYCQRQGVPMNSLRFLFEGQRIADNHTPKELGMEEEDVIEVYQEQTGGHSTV
DNMT1 block: human DNMT1 methyltransferase inhibitors, primary screen, biochemical, molecular beacon, fluorescence, HinP1I cleavage, uHTS; DNA (cytosine-5)-methyltransferase 1 (Homo sapiens), P26358; inhibition (reported as % activation of signal), % at 10 µM; 360,000 tested, 0.83% active; AID 588458, 2011; in the data active means inhibition above about 50%
STEP inh: STEP phosphatase inhibitors, primary screen, biochemical, fluorescence intensity, uHTS. inhibition, % at 20 µM. AID 588621, 2011. Tyrosine-protein phosphatase non-receptor type 5 (Homo sapiens), P54829. 360,000 tested, 0.25% active. recombinant STEP, OMFP fluorogenic substrate;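 active means inhibition at 20 µM, scaled per plate between control wells, above about 37%, limit read from the data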;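 further: 0% = DMSO with enzyme and substrate and 100% = substrate only without enzyme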
Target sequence (P54829 whole entry, looked up): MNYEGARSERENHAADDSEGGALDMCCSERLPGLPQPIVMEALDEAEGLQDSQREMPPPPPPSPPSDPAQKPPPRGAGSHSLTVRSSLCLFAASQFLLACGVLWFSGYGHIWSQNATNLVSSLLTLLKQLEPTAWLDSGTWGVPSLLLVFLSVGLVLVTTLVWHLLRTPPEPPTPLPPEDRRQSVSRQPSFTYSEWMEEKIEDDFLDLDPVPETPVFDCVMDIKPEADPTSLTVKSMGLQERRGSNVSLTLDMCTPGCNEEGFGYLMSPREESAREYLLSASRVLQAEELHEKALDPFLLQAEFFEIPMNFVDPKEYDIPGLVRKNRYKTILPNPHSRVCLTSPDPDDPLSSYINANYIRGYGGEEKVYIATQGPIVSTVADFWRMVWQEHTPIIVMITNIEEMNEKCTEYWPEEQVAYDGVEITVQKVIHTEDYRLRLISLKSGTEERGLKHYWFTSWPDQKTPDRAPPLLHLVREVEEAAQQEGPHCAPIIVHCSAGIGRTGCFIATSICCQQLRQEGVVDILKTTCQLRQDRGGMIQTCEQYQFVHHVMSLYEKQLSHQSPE
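Also added – OMFP at 25 µM · Test system – STEP tyrosine phosphatase · Technique – FITC-channel fluorescence of OMFP product · Schedule – 20 min at room temperature, dark · Evaluation – control-normalized % inhibition with plate pattern correction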
Scp1 inh: Scp-1 phosphatase inhibitors, primary screen, biochemical, colorimetric, uHTS; Recombinant Scp1, phosphopeptide, malachite green phosphate absorbance; inhibition, % at 20 µM; 340,000 tested, 0.88% active; AID 493091, 2011;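 active means inhibition above about 50% at 20 µM, limit read from the data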;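 further: plate controls were DMSO wells with enzyme for no effect and wells lacking enzyme for full effect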
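Material: truncated SCP-1 phosphatase (76-261aa) / Buffer or medium: 50 mM Tris acetate pH 5.5, 0.005% Tween-20, 10 mM MgCl2 / Compound dosing: one concentration, 20 µM, with 1.0% DMSO / Incubation: 45 min room-temperature reaction, 5 min colour, 30 min stabiliser / Detection: colorimetric free-phosphate detection, absorbance 630 nm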
GRK2 inh confirm: GRK2 aptamer-displacing inhibitors, retest, confirmation, biochemical, cherry pick 1, bead flow cytometry. shares compounds with GRK2 inh. bead-bound GRK2, FAM-aptamer displacement. aptamer displacement, % at 10 µM. 2,000 tested, 4% active. AID 504451, 2011;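 active means aptamer displacement above 40%, near three times the noise of non-fluorescent compounds, on plates passing quality checks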;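 further: negative values mostly reflect intrinsic compound fluorescence rather than true enhancement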
Aptamer quench SP: counter-screen for GRK2 aptamer inhibitors: fluorescent aptamer quenchers; shares compounds with GRK2 inh; Carboxyfluorescein RNA aptamer on beads, flow cytometry quenching; stronger effect = lower value; fluorescence response (% of DMSO), % at 10 µM; 2,000 tested, under 10 active;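 active means compounds that quench the bead-bound fluorescent RNA probe, cutting fluorescence to under half of the solvent control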;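 further: counterscreen run without GRK2 so only probe quenching by compound is measured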
GRK2 confirm 2: GRK2 aptamer-displacing inhibitors, hit retest, confirmation, biochemical, cherry pick 2, bead flow cytometry. shares compounds with GRK2 inh. bead-bound GRK2, FAM-aptamer displacement. inhibition of aptamer binding, % at 10 µM. 360 tested, under 10 active;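 active means inhibition of aptamer binding above 40%, about triple the noise seen with nonglowing compounds, on plates passing quality control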;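 further: negative values mostly come from compounds that fluoresce themselves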
FAM quench SP: aptamer fluorescence quenching in GRK2 counter-screen. AID 588494. 360 tested, under 10 active. carboxyfluorescein RNA aptamer beads, flow cytometry quenching; stronger effect = lower value. shares compounds with GRK2 inh. fluorescence response vs DMSO, % at 10 µM;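 active means response vs DMSO under 50%, meaning signal dropped by over half, treated as fluorescence quencher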;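 further: labelled aptamer on streptavidin beads without GRK2 as a quench counter-screen; 100% = bead fluorescence of DMSO wells and lower means quenching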
Starred values were filed as active, the others as inactive; . = no result given.

SMILES	GRK2 inh	LMPTP inh	SUMO1-SIM PPI	DNMT1 block	STEP inh	Scp1 inh	GRK2 inh confirm	Aptamer quench SP	others
COC(=O)c1ccc(OC(=O)/C=C/c2ccco2)cc1	5	7	-34	17	11	10	.	.
C/C(=N/NC(=O)Nc1ccccc1)c1ccc(C)cc1	2	0	-3	1	2	3	.	.
COc1ccc(Cl)cc1S(=O)(=O)NCc1cccs1	51*	0	-1	2	0	-2	-7	97
COc1ccc(NS(=O)(=O)c2ccc3c(c2)N(C(C)=O)CCO3)c(OC)c1	7	-2	-1	0	-3	-4	.	.
NC(=O)c1ccc(NC(=O)COc2ccc(-n3cnnn3)cc2)cc1	4	2	7	-2	-2	22	.	.
COc1ccc(Nc2oc(-c3ccccc3)nc2C#N)cc1	52*	-1	-4	-1	1	-10	0	102
Cc1ccc2c(c1)n([O-])c1c([n+]2=O)CCCC1	52*	0	-9	-8	-4	-5	-5	103
O=Cc1cccc(OC(=O)/C=C/c2ccco2)c1	62*	33	12	92*	48*	69*	5	97
CCOC(=O)C1CCN(C(=O)C(=O)c2cn(CC(=O)N3CCCCCC3)c3ccccc23)CC1	42*	2	-4	-1	-1	-4	.	.	GRK2 confirm 2=-16;FAM quench SP=103
O=C(O)C1Nc2c(C(F)(F)F)ccc(Cl)c2C2C=CCC12 (stereo not given)	0	-1	-2	7	3	2	.	.
N#CCc1ccc(NS(=O)(=O)c2ccc(C3CCCCC3)cc2)cc1	78*	4	0	-7	2	-13	1	97
COC(=O)c1cc(C(=O)N2CCN(c3ccccc3OC)CC2)cc([N+](=O)[O-])c1	0	1	-16	0	1	-3	.	.
Oc1cncc(Cc2ccccc2)c1	0	1	-1	2	1	-7	.	.
N/C(=N\OC(=O)C1CCCCC1)c1ccccn1	83*	-1	0	0	-3	3	-5	101
Cc1cccc2cc(-c3ccccc3)c(-c3ccccc3)c[n+]12	44*	5	-12	6	2	1	18	62
Cc1ccccc1NC(=O)CCN1CCN(Cc2ccccc2)CC1	1	-2	-1	-2	-4	-2	.	.
CC1(C)NC(=O)N(CC(=O)Nc2ccc(-n3cnnn3)cc2)C1=O	28	2	-2	0	0	2	2	95
O=C(Nc1cccc(O)c1)c1noc2c1CCCCC2	0	-2	2	8	-5	-6	.	.
O=C(O)CC/C(=N/NC(=O)CNC(=O)c1ccc2c(c1)OCCO2)c1ccccc1	1	2	3	-1	-1	-3	1	103
O=C(C[n+]1cccc(/C=N/O)c1)N(Cc1ccccc1)Cc1ccccc1	0	-1	-9	0	-2	-4	.	.
CSc1cc(SC)ncn1	.	-1	1	-1	-1	-5	.	.
CCn1nc(NC(=O)C(C)(C)C)c2cc3cccc(C)c3nc21	50*	0	-6	1	1	-1	2	102
Cc1ccc(/C=C2/Sc3ccc(C(=O)N4CCN(c5ccccn5)CC4)cc3NC2=O)cc1	0	7	-5	-5	0	6	.	.
OCCC1CN(Cc2cccc3c2OCO3)CCN1Cc1ccccc1 (stereo not given)	2	0	1	-1	0	-4	.	.
CCCNS(=O)(=O)c1ccc(CCC(=O)N2CCOCC2)cc1	61*	0	-5	3	0	-8	-13	96
SMILES	GRK2 inh	LMPTP inh	SUMO1-SIM PPI	DNMT1 block	STEP inh	Scp1 inh	GRK2 inh confirm	Aptamer quench SP	others
Cc1cccc(C)c1-n1c(C)nn(-c2ncc(C(F)(F)F)cc2Cl)c1=O	90*	0	1	3	-2	-5	2	96
Cc1ccccc1NC(=O)Nc1nc(C2CCC(=O)N2)cs1 (stereo not given)	.	-1	-1	-2	0	.	.	.
O=C(NCCO)c1cc2c([nH]c3ccccc32)c(-c2ccccc2)n1	2	1	1	7	0	-3	.	.
CC(C)CSc1nc2c(=O)[nH][nH]c(=O)c2n1Cc1ccccc1	0	1	5	8	-4	-2	.	.
O=C(O)CSc1nc(SCc2ccccc2Cl)nc2c1CCCC2	0	0	11	3	0	0	.	.
O=C(O)CCC(=O)NC1CCCCCCC1	65*	0	-3	1	1	-6	0	104
CCOc1ccc(NC(=O)c2ccc(N3CC4CC(C3)c3cccc(=O)n3C4)c(N)c2)cc1 (stereo not given)	93*	1	6	1	7	-5	0	100
CCOc1cc(/C=C2\SC(=NC)N(C)C2=O)c(Br)cc1OC(C)=O	74*	1	-9	7	0	-1	0	92
